Entries after “also recorded” stand apart in the source; their conditions may differ. Like-named read-outs stand apart in the source and are kept apart here. Each block holds one molecule with its values, some of them ahead of it.
Experiments:
AMPK = conditions: cited from earlier work
human α1β2γ1 AMPK [1] = target: human α1β2γ1 AMPK (Homo sapiens, UniProt P54619); format: biochemical
[2] = tested on: AID-αRIM / core AMPK(α1[395-550]-β2[187-272]-γ1); assay: AlphaScreen interaction between biotinylated core AMPK and His6GST-AID-αRIM; format: binding, human; conditions: wild-type AID-αRIM; AMP 0.2 mM, ATP 1 mM
Procedure, shortened: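 Two-protein AlphaScreen pairing 100 nM His6-tagged protein on nickel acceptor beads with 100 nM biotin-tagged protein on streptavidin donor beads. Biotinylated core AMPK (α1[395-550]-β2[187-272]-γ1) was an avitag fusion biotinylated in E. coli by co-expressed BirA with 40 μM biotin. Reactions ran in 50 mM MOPS pH 7.4, 50 mM NaF, 50 mM CHAPS, 0.1 mg/ml BSA, 0.2 mM AMP, 1 mM ATP.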

[3] = target: CBM-KD interaction of AMPK; assay: AlphaScreen interaction between isolated biotin-CBM and His6-KD in trans; format: binding, human
Procedure, shortened: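 Biotin-CBM (β2[75-163] avitag, biotinylated in vivo) was split in two. One half was phosphorylated in trans by CaMKKβ-phosphorylated His6-KD (CBM:KD 50:1, 4 h, RT), then freed of KD by Ni column and size exclusion. 100 nM biotin-CBM on streptavidin donor beads was paired with 100 nM His6-KD on Ni acceptor beads. Buffer: 50 mM MOPS pH 7.4, 50 mM NaF, 50 mM CHAPS, 0.1 mg/ml BSA.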

holo-AMPK = assay: AlphaScreen CBM-KD interaction in holo-AMPK; format: binding, human; conditions: glycogen 0.5 mg/ml, cyclodextrin 2 mM
rat liver AMPK = conditions: cited from earlier work
[4] = tested on: recombinant, E. coli-expressed AMPK; conditions: cited from earlier work
human α1β2γ1 AMPK [5] = assay: Radioactive kinase assay; format: biochemical; conditions: phosphorylated AMPK; 1 mg/ml glycogen
[6] = target: T1, AMPK γ1(24-327), γ-subunit of the crystallised holo-AMPK (human, UniProt P54619 24-327); assay: crystal structure
T1 sequence (P54619 24-327): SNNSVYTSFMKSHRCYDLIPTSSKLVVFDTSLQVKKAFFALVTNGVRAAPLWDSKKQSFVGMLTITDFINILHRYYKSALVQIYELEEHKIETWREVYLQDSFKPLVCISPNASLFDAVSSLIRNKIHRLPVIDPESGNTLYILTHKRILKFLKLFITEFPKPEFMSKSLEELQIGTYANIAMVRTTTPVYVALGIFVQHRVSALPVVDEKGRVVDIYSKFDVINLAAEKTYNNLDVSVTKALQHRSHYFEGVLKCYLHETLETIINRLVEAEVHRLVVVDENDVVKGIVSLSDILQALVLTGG

[7] = target: T1, AMPK γ1(24-327), γ-subunit of the …; assay: crystal structure; remark: listed apart in the source

human α1β2γ1 AMPK (Homo sapiens, UniProt P54619), sequence (P54619 24-327, one chain of several): as the sequence (P54619 24-327) above
human α1β2γ1 AMPK (Homo sapiens, UniProt P54619), sequence (Q13131 20-559 partner, one chain of several): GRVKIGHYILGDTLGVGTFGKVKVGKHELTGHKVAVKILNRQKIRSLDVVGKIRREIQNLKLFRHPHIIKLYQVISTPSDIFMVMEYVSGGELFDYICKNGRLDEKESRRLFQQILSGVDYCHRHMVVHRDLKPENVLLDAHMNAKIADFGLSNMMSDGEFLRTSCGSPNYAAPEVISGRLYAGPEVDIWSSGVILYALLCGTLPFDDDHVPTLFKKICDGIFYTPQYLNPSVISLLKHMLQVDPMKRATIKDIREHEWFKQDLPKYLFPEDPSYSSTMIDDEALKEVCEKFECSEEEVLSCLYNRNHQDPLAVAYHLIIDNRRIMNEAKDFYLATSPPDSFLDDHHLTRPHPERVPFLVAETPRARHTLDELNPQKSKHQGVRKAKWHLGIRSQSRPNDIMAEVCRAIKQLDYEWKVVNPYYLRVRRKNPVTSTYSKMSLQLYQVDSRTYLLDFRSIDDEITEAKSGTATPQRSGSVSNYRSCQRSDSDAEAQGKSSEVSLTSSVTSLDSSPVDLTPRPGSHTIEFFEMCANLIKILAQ

Molecule: N#Cc1c(O)c2c(-c3ccc(-c4ccccc4O)cc3)csc2[nH]c1=O [A769662]
- effect on kinase activity (AMPK): increase kinase activity

- change of luminescence signal, α-γ tagged AMPK (human α1β2γ1 AMPK [1]; 2 μM AMP): doubled the luminescence signal
Molecule: Nc1ncnc2c1ncn2[C@@H]1O[C@H](COP(=O)(O)O)[C@@H](O)[C@H]1O [AMP]
- effect on AID-αRIM / core AMPK interaction signal [2]: increased

- change of luminescence signal, α-γ tagged AMPK (human α1β2γ1 AMPK [1]; 1 mM ATP): decreased the signal by a factor of two
Molecule: Nc1ncnc2c1ncn2[C@@H]1O[C@H](COP(=O)(O)OP(=O)(O)OP(=O)(O)O)[C@@H](O)[C@H]1O [ATP]
- effect on AID-αRIM / core AMPK interaction signal [2]: decreased

Molecule: Cc1ccc(Oc2nc3cc(-c4ccc5c(ccn5C)c4)c(Cl)cc3[nH]2)cc1C(=O)O [compound 991]
- effect on kinase activity (AMPK): increase kinase activity

- effect on AlphaScreen signal of holo-AMPK (CBM-KD) (holo-AMPK; phosphorylated AMPK): smaller decrease
Molecule: OC[C@H]1O[C@@H]2O[C@H]3[C@H](O)[C@@H](O)[C@@H](O[C@H]4[C@H](O)[C@@H](O)[C@@H](O[C@H]5[C@H](O)[C@@H](O)[C@@H](O[C@H]6[C@H](O)[C@@H](O)[C@@H](O[C@H]7[C@H](O)[C@@H](O)[C@@H](O[C@H]8[C@H](O)[C@@H](O)[C@@H](O[C@H]1[C@H](O)[C@H]2O)O[C@@H]8CO)O[C@@H]7CO)O[C@@H]6CO)O[C@@H]5CO)O[C@@H]4CO)O[C@@H]3CO [cyclodextrin, β-cyclodextrin hydrate]
- effect on CBM-KD interaction signal ([3]; non-phosphorylated CBM, cyclodextrin 2 mM): greatly reduced the interaction; also recorded: strongly reduced the interaction
- effect on CBM-KD interaction signal ([3]; phosphorylated CBM, cyclodextrin 2 mM): mildly; also recorded: only weakly reduced the interaction
- effect on activity of immunoprecipitated native rat liver AMPK (rat liver AMPK): more substantially inhibit
- effect on catalytic activity of recombinant AMPK [4]: mildly inhibit

- effect on CBM-KD interaction signal ([3]; phosphorylated and non-phosphorylated CBM, glycogen 0.5 mg/ml): almost abolished this interaction
- effect on AlphaScreen signal of holo-AMPK (CBM-KD) (holo-AMPK; non-phosphorylated AMPK): significant (P < 0.01) signal decrease
- effect on AlphaScreen signal of holo-AMPK (CBM-KD) (holo-AMPK; phosphorylated AMPK): smaller decrease
- effect on AMPK catalytic activity (human α1β2γ1 AMPK [5]): failed to detect an effect
Molecule: glycogen
- effect on activity of immunoprecipitated native rat liver AMPK (rat liver AMPK): more substantially inhibit
- effect on activity of purified rat liver AMPK (rat liver AMPK; purified rat liver AMPK): did not detect an effect
- effect on catalytic activity of recombinant AMPK [4]: mildly inhibit

- binding result [6]: binds
B1: phosphorylated AMPK β2(76-272), β-subunit of the crystallised phosphorylated holo-AMPK (domain or fragment)
chain: ARPTVIRWSEGGKEVFISGSFNNWSTKIPLIKSHNDFVAILDLPEGEHQYKFFVDGQWVHDPSEPVVTSQLGTINNLIHVKKSDFEVFDALKLDSMESSETSCRDLSSSPPGPYGQEMYAFRSEERFKSPPILPPHLLQVILNKDTNISCDPALLPEPNHVMLNHLYALSIKDSVMVLSATHRYKKKYVTTLLYKPI
modifications: phosphoserine at 108 (autophosphorylated)

- binding result [7]: binds
B2: non-phosphorylated AMPK β2(76-272), β-subunit of the crystallised non-phosphorylated holo-AMPK (domain or fragment)
chain: B1 chain

From article PMC4650587 (Cell Research, 2014)
